# Laboratory results reported in publication PMC10376460 (European Journal of Endocrinology, 2023).
# “And” between values parts separate entries of the source, which are not always exact repeats. Equal values may be shown once. “Also recorded” adds a separate entry of the source.
# Assays:
# [1] = test system: organic anion transporting polypeptide (OATP) 1B1/3 transporters; conditions: in vitro; cited from earlier work
# premenopausal women [2] = test: Ovarian function assessment; assay type: in vivo, human; conditions: 60 mg QD or BID 28 d
# Procedure, shortened: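 Open-label, intraindividual comparison in 18 premenopausal women: a pretreatment cycle, then oral test compound 60 mg QD or BID for 28 days. Assessments were transvaginal ultrasound (follicle diameter, endometrial thickness), Hoogland scoring of ovarian activity, and a bleeding pattern from daily self-rated maximum bleeding intensity. FSH and LH were sampled at 3- to 4-day visits, with extra visits on urinary E3G rises.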
# [3] = Plasma pharmacokinetics, part B; assay type: in vivo, human; conditions: premenopausal women
# Procedure, shortened: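 Premenopausal women received open-label oral test compound 60 mg QD or BID for 28 days. Plasma parent and metabolite M-7 concentrations were measured. Standard noncompartmental multiple-dose PK parameters were calculated from concentration-time data.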
# premenopausal women [4] = test: Steroid assay; assay type: in vivo, human
# Procedure, shortened: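 Premenopausal women, pretreatment cycle versus 28-day treatment with 60 mg QD or BID. A validated multiplex LC-MS/MS kit measured 17 serum steroids at 3- to 4-day visits, E3G-triggered visits, first bleeding days and end of treatment. LH-peak-adjusted AUCs were taken from day −5 to +10 per cycle. Cycles were compared with 90% CI and Bonferroni–Holm-adjusted P values, and values below LLOQ were excluded.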
# AKR1C1 = conditions: concentrations up to 10 µM; cited from earlier work
# postmenopausal women [5] = test: Safety assessments; assay type: in vivo, human
# Procedure, shortened: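 Safety covered adverse event reports, vital signs, ECGs, hematology, serum chemistry including liver function tests (transaminases, alkaline phosphatase) and urinalysis. Total serum bilirubin was followed during and after dosing against an ULN of 1.23 mg/dL. Placebo recipients were pooled, with descriptive statistics.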
# human AKR1C3 = target: T1, human AKR1C3 (Homo sapiens, UniProt P42330); test: Biochemical enzyme assay: coumberol formation from coumberone; conditions: read-out: IC50, inhibition of human AKR1C3 activity; coumberone 0.3 µmol/L (Km)
# T1 sequence (P42330 1-323): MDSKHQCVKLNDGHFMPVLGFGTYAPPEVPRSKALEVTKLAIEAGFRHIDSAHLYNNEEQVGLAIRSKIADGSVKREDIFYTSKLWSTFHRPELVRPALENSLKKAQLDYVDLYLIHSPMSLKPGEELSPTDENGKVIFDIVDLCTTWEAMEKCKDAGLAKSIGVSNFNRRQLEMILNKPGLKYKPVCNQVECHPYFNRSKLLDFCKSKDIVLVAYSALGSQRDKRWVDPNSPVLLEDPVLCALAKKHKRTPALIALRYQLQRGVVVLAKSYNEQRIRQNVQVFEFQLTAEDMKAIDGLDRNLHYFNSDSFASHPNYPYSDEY
# AKR1C2 = conditions: concentrations up to 10 µM; cited from earlier work
# postmenopausal women [6] = test: Steroid assay; assay type: in vivo, human; conditions: 30 mg QD to 60 mg BID for 14 days
# Procedure, shortened: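 Postmenopausal women received test compound QD or BID, or placebo, for 14 days with 5-day follow-up. A commercial validated multiplex LC-MS/MS kit quantified 17 serum steroids at 0-48 h after dosing on day −1, day 1 and day 14, plus predose samples. Fold change was the ratio to the last pre-dose value of the period. Values below LLOQ were excluded.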
# AKR1C4 = conditions: concentrations up to 10 µM; cited from earlier work
# [7] = Plasma pharmacokinetics, part A; assay type: in vivo, human
# Procedure, shortened: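 Postmenopausal women, randomized, double-blind, placebo-controlled (7 active, 2 placebo per step). A single dose was given, then after a 14-28 day washout 3, 30 or 90 mg QD or 60 mg BID for 14 days. Plasma parent and metabolite M-7 were sampled predose to 336 h, plus periodic predose troughs. Noncompartmental parameters, accumulation and linearity indices were derived, and steady state was judged from mean Ctrough.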
# [8] = test system: premenopausal women with endometriosis; conditions: phase 2 study; cited from earlier work
# [9] = test system: healthy premenopausal and postmenopausal women; test: Eicosanoid; assay type: in vivo, human; conditions: systemic measurements
# Procedure, shortened: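 Plasma from postmenopausal (part A) and premenopausal (part B) women on the test compound. Eicosanoids, including prostaglandins, and polyunsaturated fatty acids were measured together by a published LC-MS/MS method. Part B sampling was at 3- to 4-day visits.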
# [10] = LH-peak-adjusted AUC, 60 mg once or twice daily 28 d
# [11] = serum, LH-peak-adjusted (day −5 to +10), 60 mg once or twice daily 28 d
# [12] = treatment vs pretreatment cycle, 60 mg once or twice daily 28 d
structure (smiles),measurement,setting,value
CN(CCC(=O)O)C(=O)c1ccc2c(c1)CC[C@@H]1[C@@H]2CC[C@]2(C)C(c3cncc(F)c3)=CC[C@@H]12 [BAY1128688],inhibition of OATP 1B1/3 transporters,[1],inhibitor
same,menstrual cyclicity and ovarian function,premenopausal women [2],not altered
same,participants with Hoogland score of 6 (normal ovulation) in treatment cycle,premenopausal women [2],14 of 18 and 14/18
same,multiple-dose PK parameters compared with postmenopausal women,[3],Largely similar
same,changes in serum E2 (17β-estradiol) concentrations,premenopausal women [4]; 60 mg QD or BID 28 d,no concomitant changes; also recorded: no systematic changes
same,changes in serum progesterone concentrations,premenopausal women [4]; 60 mg QD or BID 28 d,no concomitant changes; also recorded: no systematic changes
same,"serum testosterone, treatment cycle vs pretreatment cycle",premenopausal women [4]; 60 mg QD or BID 28 d,slightly decrease
same,"11-Deoxycorticosterone: X-fold change from baseline, mean",premenopausal women [4]; [10],0.88
same,"11-Deoxycorticosterone: X-fold change from baseline, median",premenopausal women [4]; [10],0.87
same,"11-Deoxycortisol: X-fold change from baseline, mean",premenopausal women [4]; [10],0.85
same,"11-Deoxycortisol: X-fold change from baseline, median",premenopausal women [4]; [10],0.79
same,"17alpha-Hydroxyprogesterone: X-fold change from baseline, mean",premenopausal women [4]; [10],0.88
same,"17alpha-Hydroxyprogesterone: X-fold change from baseline, median",premenopausal women [4]; [10],0.87
same,"Aldosterone: X-fold change from baseline, mean",premenopausal women [4]; [10],1.05
same,"Aldosterone: X-fold change from baseline, median",premenopausal women [4]; [10],0.94
same,"Androstenedione: X-fold change from baseline, mean",premenopausal women [4]; [10],0.99
same,"Androstenedione: X-fold change from baseline, median",premenopausal women [4]; [10],0.98
same,"Androsterone: X-fold change from baseline, mean",premenopausal women [4]; [10],2.95
same,"Androsterone: X-fold change from baseline, median",premenopausal women [4]; [10],2.42
same,"Corticosterone: X-fold change from baseline, mean",premenopausal women [4]; [10],0.98
same,"Corticosterone: X-fold change from baseline, median",premenopausal women [4]; [10],0.95
same,"Cortisol: X-fold change from baseline, mean",premenopausal women [4]; [10],0.95
same,"Cortisol: X-fold change from baseline, median",premenopausal women [4]; [10],0.92
same,"Cortisone: X-fold change from baseline, mean",premenopausal women [4]; [10],0.94
same,"Cortisone: X-fold change from baseline, median",premenopausal women [4]; [10],0.92
same,"Dehydroepiandrosterone sulfate: X-fold change from baseline, mean",premenopausal women [4]; [10],1.11
same,"Dehydroepiandrosterone sulfate: X-fold change from baseline, median",premenopausal women [4]; [10],1.12
same,"Dehydroepiandrosterone: X-fold change from baseline, mean",premenopausal women [4]; [10],0.83
same,"Dehydroepiandrosterone: X-fold change from baseline, median",premenopausal women [4]; [10],0.78
same,"Dihydrotestosterone: X-fold change from baseline, mean",premenopausal women [4]; [10],1.52
same,"Dihydrotestosterone: X-fold change from baseline, median",premenopausal women [4]; [10],1.53
same,"Estradiol: X-fold change from baseline, mean",premenopausal women [4]; [10],1.06
same,"Estradiol: X-fold change from baseline, median",premenopausal women [4]; [10],1.12
same,"Estrone: X-fold change from baseline, mean",premenopausal women [4]; [10],1.05
same,"Estrone: X-fold change from baseline, median",premenopausal women [4]; [10],1.08
same,"Etiocholanolone: X-fold change from baseline, mean",premenopausal women [4]; [10],1.96
same,"Etiocholanolone: X-fold change from baseline, median",premenopausal women [4]; [10],1.70
same,"Progesterone: X-fold change from baseline, mean",premenopausal women [4]; [10],0.84
same,"Progesterone: X-fold change from baseline, median",premenopausal women [4]; [10],0.90
same,"Testosterone: X-fold change from baseline, mean",premenopausal women [4]; [10],0.86
same,"Testosterone: X-fold change from baseline, median",premenopausal women [4]; [10],0.87
same,11-Deoxycorticosterone: Treatment period AUC,premenopausal women [4]; [11],1.61 nmol/day
same,11-Deoxycortisol: Treatment period AUC,premenopausal women [4]; [11],4.84 nmol/day
same,17alpha-Hydroxyprogesterone: Treatment period AUC,premenopausal women [4]; [11],42.5 nmol/day
same,Aldosterone: Treatment period AUC,premenopausal women [4]; [11],3.17 nmol/day
same,Androstenedione: Treatment period AUC,premenopausal women [4]; [11],51.1 nmol/day
same,Androsterone: Treatment period AUC,premenopausal women [4]; [11],20.6 nmol/day
same,Corticosterone: Treatment period AUC,premenopausal women [4]; [11],90.6 nmol/day
same,Cortisol: Treatment period AUC,premenopausal women [4]; [11],4102 nmol/day
same,Cortisone: Treatment period AUC,premenopausal women [4]; [11],859 nmol/day
same,Dehydroepiandrosterone sulfate: Treatment period AUC,premenopausal women [4]; [11],69 510 nmol/d
same,Dehydroepiandrosterone: Treatment period AUC,premenopausal women [4]; [11],130 nmol/day
same,Dihydrotestosterone: Treatment period AUC,premenopausal women [4]; [11],10.2 nmol/day
same,Estradiol: Treatment period AUC,premenopausal women [4]; [11],7.29 nmol/day
same,Estrone: Treatment period AUC,premenopausal women [4]; [11],4.02 nmol/day
same,Etiocholanolone: Treatment period AUC,premenopausal women [4]; [11],7.01 nmol/day
same,Progesterone: Treatment period AUC,premenopausal women [4]; [11],213 nmol/day
same,Testosterone: Treatment period AUC,premenopausal women [4]; [11],9.45 nmol/day
same,"androsterone on-treatment value, maximum","premenopausal women [4]; serum, 60 mg QD or BID",6.36 nmol/L
same,11-Deoxycorticosterone: AUC difference (mixed linear model),premenopausal women [4]; [12],-0.308 nmol/day
same,11-Deoxycortisol: AUC difference (mixed linear model),premenopausal women [4]; [12],-0.953 nmol/day
same,17alpha-Hydroxyprogesterone: AUC difference (mixed linear model),premenopausal women [4]; [12],-5.20 nmol/day
same,Aldosterone: AUC difference (mixed linear model),premenopausal women [4]; [12],0.0041 nmol/day
same,Androstenedione: AUC difference (mixed linear model),premenopausal women [4]; [12],-0.312 nmol/day
same,Androsterone: AUC difference (mixed linear model),premenopausal women [4]; [12],13.5 nmol/day
same,Corticosterone: AUC difference (mixed linear model),premenopausal women [4]; [12],-17.7 nmol/day
same,Cortisol: AUC difference (mixed linear model),premenopausal women [4]; [12],-407 nmol/day
same,Cortisone: AUC difference (mixed linear model),premenopausal women [4]; [12],-55.6 nmol/day
same,Dehydroepiandrosterone sulfate: AUC difference (mixed linear model),premenopausal women [4]; [12],9524 nmol/day
same,Dehydroepiandrosterone: AUC difference (mixed linear model),premenopausal women [4]; [12],-23.3 nmol/day
same,Dihydrotestosterone: AUC difference (mixed linear model),premenopausal women [4]; [12],3.49 nmol/day
same,Estradiol: AUC difference (mixed linear model),premenopausal women [4]; [12],0.343 nmol/day
same,Estrone: AUC difference (mixed linear model),premenopausal women [4]; [12],0.139 nmol/day
same,Etiocholanolone: AUC difference (mixed linear model),premenopausal women [4]; [12],3.47 nmol/day
same,Progesterone: AUC difference (mixed linear model),premenopausal women [4]; [12],-50.6 nmol/day
same,Testosterone: AUC difference (mixed linear model),premenopausal women [4]; [12],-1.43 nmol/day
same,inhibition of AKR1C1,AKR1C1,no inhibition
same,"individual maximum increase in total serum bilirubin, fold ULN","postmenopausal women [5]; 60 mg BID, day 13",around 1.2 fold ULN
same,"individual maximum increase in total serum bilirubin, fold ULN","postmenopausal women [5]; 90 mg QD, day 6",around 2.3 fold ULN
same,overall safety and tolerability,"postmenopausal women [5]; 2 or 4 weeks of treatment, healthy female participants",safe and well tolerated
same,"increases in serum bilirubin, fold above the ULN",postmenopausal women [5]; all participants except two,below 1.50 fold
same,changes in liver enzymes (transaminases; alkaline phosphatase),"postmenopausal women [5]; any of the participants, parts A and B",no concomitant changes
same,IC50,human AKR1C3,1.4 nM
same,inhibition of AKR1C2,AKR1C2,no inhibition
same,serum concentrations of androsterone,postmenopausal women [6],increased in a dose-dependent manner
same,inhibition of AKR1C4,AKR1C4,no inhibition
same,RAAUC (accumulation ratio),"[7]; 60 mg BID, geometric mean/%CV",2.32
same,time until PK steady-state conditions were reached (mean Ctrough),[7]; all dose groups,4 to 8 days
same,finding that terminated development,[8],hepatotoxicity
same,impact on prostaglandins investigated,[9],no obvious impact
